Screening results from PubChem BioAssay.
DNA FID counter – counter-screen for HCV NS3 helicase inhibitors: DNA intercalator displacement. DNA fluorescent intercalator displacement, fluorescence. inhibition, % at 7.9 µM. actives 0.17% (n = 290,000); in the data active means inhibition above about 37%;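 further: 0% = vehicle and 100% = reference compound; higher means more ethidium bromide displaced from hairpin DNA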
RAD52 anneal inh – inhibitors of human RAD52 DNA annealing; P43351; recombinant RAD52 DNA annealing, FRET fluorescence; AID 651710; actives 0.46% (n = 360,000); inhibition, % at 18.7 µM;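 active means every replicate showing at least 50% inhibition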
UBC13 inh – inhibitors of human UBC13 polyubiquitin chain formation | P61088 | TR-FRET | inhibition, % at 20 µM | actives 0.47% (n = 330,000) | AID 485273; in the data active means inhibition above about 45%, passing the limit was not always enough
Neddyl block – blocks human cullin neddylation | P61081+Q13564 | TR-FRET cullin neddylation, biochemical | calls only at 25 µM | actives 0.58% (n = 360,000) | AID 651699; in the data active means inhibition above about 36%
RAD54 branch – inhibitors of human RAD54 branch migration; Q92698; RAD54 Holliday junction branch migration, FAM/BHQ fluorescence; inhibition, % at 10.4 µM; actives 0.14% (n = 360,000); AID 602329;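 active means mean normalized replicate activity at least 40 and at least half of replicates scoring 40 or more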;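 further: 0% = median of neutral control wells and 100% = median of positive control wells; inhibitors cause a drop in the FAM fluorescence signal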
Target sequence (Q92698 whole entry, looked up): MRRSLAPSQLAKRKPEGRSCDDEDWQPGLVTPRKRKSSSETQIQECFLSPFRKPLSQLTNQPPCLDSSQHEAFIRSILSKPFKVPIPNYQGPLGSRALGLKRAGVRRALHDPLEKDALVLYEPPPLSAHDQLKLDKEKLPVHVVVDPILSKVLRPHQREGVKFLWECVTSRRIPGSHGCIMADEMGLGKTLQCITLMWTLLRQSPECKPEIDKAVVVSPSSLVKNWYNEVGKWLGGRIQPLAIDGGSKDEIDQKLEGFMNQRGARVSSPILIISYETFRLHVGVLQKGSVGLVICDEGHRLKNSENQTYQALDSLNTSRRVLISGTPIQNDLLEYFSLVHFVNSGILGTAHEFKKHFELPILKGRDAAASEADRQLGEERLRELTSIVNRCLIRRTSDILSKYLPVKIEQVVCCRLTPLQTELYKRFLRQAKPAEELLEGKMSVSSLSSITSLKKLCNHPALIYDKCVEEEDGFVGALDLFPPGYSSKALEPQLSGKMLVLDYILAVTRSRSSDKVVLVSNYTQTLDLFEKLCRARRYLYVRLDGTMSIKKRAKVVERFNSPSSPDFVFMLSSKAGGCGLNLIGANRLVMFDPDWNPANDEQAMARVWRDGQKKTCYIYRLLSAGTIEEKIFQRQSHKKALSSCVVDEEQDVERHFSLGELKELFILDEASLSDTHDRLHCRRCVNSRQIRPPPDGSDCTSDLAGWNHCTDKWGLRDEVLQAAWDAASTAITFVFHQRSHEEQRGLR
Apaf-1 inh – blocks human Apaf-1 apoptosome activity. O14727. reconstituted apoptosome caspase-3 activity, DEVD-Rh110 fluorescence. inhibition, % at 20 µM. actives 0.71% (n = 330,000); active means inhibition of at least 40% at 20 µM;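 further: plate controls were DMSO wells for no effect and DEVD-CHO caspase inhibitor wells for full effect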
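Assay system – apoptosome proteins · Medium – Hepes buffer, pH 7.5 · Also added – cytochrome c with DEVD-Rh110 · Timing – 30 min compound preincubation, 50 min activation, room temperature · Detection – Rh110 fluorescence, excitation 480 nm, emission 540 nm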
Neddyl conf – confirmation of human cullin neddylation inhibitors; shares compounds with Neddyl block; TR-FRET cullin neddylation biochemical assay; calls only at 25 µM; actives 13% (n = 1,800); AID 652217; in the data active means inhibition above about 40%;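 further: neddylation substrate is the cullin 1 ring ligase complex with SKP2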
An asterisk follows results filed as active; i = inactive; nt = no result given; + = active, no number; ! = not confirmed by another sample. Hits are enriched below; roughly 1.6% of the tested compounds scored in any of these assays.

SMILES	DNA FID counter	RAD52 anneal inh	UBC13 inh	Neddyl block	RAD54 branch	Apaf-1 inh	Neddyl conf
Cc1ccc2[nH]c3c(=O)n(N)c(C)nc3c2c1	6.3	-2.8	1.5	+	7.7	-2.8	+
COC(=O)C(C(C)=O)C1=C/C(=N\S(=O)(=O)c2ccc(C)cc2)c2ccccc2C1=O (stereo not drawn)	-7.8	nt	-11.4	i	-3.2	20.6	nt
C(=C\c1nnc(-c2cccs2)o1)/c1ccccc1	-10.2	-19.1	1.5	+	4.2	10.2	i
Cc1cc(=O)oc2ccc(OC(C)C(=O)O)cc12 (stereo not drawn)	-2.4	-11.6	6.1	+	-2.0	0.4	i
CC=Cc1ccc2n(c1=O)C[C@H]1[C@H](CO)[C@@H](C(=O)N[C@H](C)c3ccccc3)N(C(=O)c3cnccn3)[C@@H]21 (mixture of isomers)	nt	4.2	nt	nt	1.5	nt	nt
O=C(O)CCc1ccc(-c2ccccc2)n1CC1CCCO1 (stereo not drawn)	-12.6	nt	4.0	+	2.0	1.8	nt
CCOc1ccc(-c2c(C(=O)N/N=C/c3c[nH]c4ccccc34)nnn2-c2nonc2N)cc1	0.5	-8.0	-13.0	+	9.0	17.3	i
Cc1cc(C)c2c(N)c(C(=O)c3ccc(Cl)cc3)sc2n1	2.9	12.7	-13.9	i	-3.4	22.7	nt
CCOc1cc(/C=C(/C#N)c2nc3ccccc3[nH]2)ccc1OCc1ccc(C(=O)O)o1	-26.7	nt	-19.0	+	-10.7	3.8	i
O=C(O)c1c(C(=O)N2N=C3/C(=C/c4ccccc4)CCCC3C2c2ccccc2)cccc1[N+](=O)[O-] (stereo not drawn)	-33.0	-5.6	9.4	i	nt	10.9	nt
O=C(O)C[C@@H]1C[C@@H]2c3cc(NC(=O)C4CCOCC4)ccc3O[C@@H]2[C@H](CO)O1	nt	-7.2	nt	nt	nt	nt	nt
C#CCOCCOCCOCCNc1nc(N2CCOCC2)nc(N2CCN(C(=O)CCCCCCCCCCNC(=O)[C@@H](CCSC)n3cc(CCO)nn3)CC2)n1	nt	-1.2	0.9	i	-17.6	7.6	nt
CCN=C1S/C(=C/c2ccc(-c3ccc(F)cc3)o2)C(=O)N1CC	-26.3	-11.6	9.6	i	-1.9	31.5	nt
CN1CCC(C(=O)N2CCCC(C(=O)c3ccc4c5c(cccc35)CC4)C2)CC1 (stereo not drawn)	17.2	12.9	41.2	+	nt	-12.7	i
O=C(N/N=C/c1cccnc1)c1ccc(CN2c3cccc4cccc(c34)S2(=O)=O)cc1	-28.9	-28.2	-5.6	+	2.5	24.8	+
Cc1cc(Nc2nc3c(c(=O)n(C)c(=O)n3C)n2C)n(-c2ccc(Cl)cc2)n1	-15.1	nt	-1.7	+	3.2	5.3	i
COCC(=O)N1[C@H](CO)[C@@H](c2ccc(-c3ccccc3OC)cc2)C12CN(C(C)=O)C2	nt	-23.5	nt	nt	nt	nt	nt
CCOc1ccc(-n2c(O)c(/C=N/NC(=O)C3COc4ccccc4O3)c3ccccc3c2=O)cc1 (stereo not drawn)	-11.6	nt	10.8	+	0.7	19.9	i
CC1=NN(c2ccccc2)C(=O)/C1=C/c1ccc(-c2ccc(C)c(C(=O)O)c2)o1	nt	-19.3	-71.4	nt	nt	68.2*	nt
Cc1cc(=O)oc2cc(NC(=O)Cc3ccccc3)ccc12	-9.2	-5.8	6.8	i	-11.5	6.4	nt
COc1ccc(NC(=O)Nc2cccc3c2O[C@H](CN(C)S(=O)(=O)c2ccc(F)cc2)[C@@H](C)CN([C@@H](C)CO)C3=O)cc1	nt	nt	nt	nt	-5.0	nt	nt
CCc1ccc(-c2ccc3nnc(SCC(N)=O)n3n2)cc1	-19.8	2.9	10.2	+	3.0	8.3	i
COc1cc(NC(C)=O)ccc1-c1cc2ccccc2oc1=O	-11.1	-19.4	0.1	+	nt	1.6	i
Fc1ccc(-c2cc(C(F)(F)F)n3ncnc3n2)cc1	-0.2	-9.0	13.7	+	nt	9.4	nt
COc1cccc(S(=O)(=O)Nc2ccc3c(c2)C(=O)N(C)C[C@H](OC)[C@@H](C)CN[C@@H](C)CO3)c1	nt	-8.8	nt	nt	-0.6	nt	nt
SMILES	DNA FID counter	RAD52 anneal inh	UBC13 inh	Neddyl block	RAD54 branch	Apaf-1 inh	Neddyl conf
Nc1c2c(nc3cccc(Cl)c13)N(c1ccccc1)CC2	-1.2	-22.2	9.9	i	nt	1.6	nt
C#CCOCCOCCOCCNc1nc(N2CCN(C(=O)CCCCCCCCCCNC(=O)Cn3cc(C[C@@H](C)O)nn3)CC2)nc(N2CCN(C(=O)CCCCCCCCCCNC(=O)Cn3cc(C[C@@H](C)O)nn3)CC2)n1	nt	1.4	37.1	i	-6.2	27.1	nt
CO[C@H]1CN(C)C(=O)c2cc(NC(C)=O)ccc2OC[C@H](C)N(Cc2cc(F)ccc2F)C[C@H]1C	nt	12.7	nt	nt	14.1	nt	nt
CCC(NC(=O)c1ccc([N+](=O)[O-])cc1[N+](=O)[O-])c1ccccc1 (stereo not drawn)	-12.5	nt	-19.5	i	-15.1	15.9	nt
CCOc1ccc(NC(=O)CN(C)C(=O)c2cc(-c3ccc(OC)cc3)nc3ccccc23)cc1OCC	nt	-17.2	9.9	+	nt	22.6	nt
COc1ccc(S(=O)(=O)N2C[C@@H](O)COC[C@@H]3O[C@@H](CC(=O)N[C@H]4CCN(Cc5ccccc5)C4)CC[C@H]32)cc1	nt	9.4	nt	nt	13.6	nt	nt
COc1ccc2[nH]c(=O)c(C(c3nnnn3C3CCCCC3)N3CCN(C)CC3)cc2c1 (stereo not drawn)	7.8	nt	15.1	nt	0.7	5.3	nt
COCC(=O)Nc1ccc2c(c1)OC[C@H](C)N(CC1CCCCC1)C[C@H](C)[C@@H](OC)CN(C)C2=O	nt	-7.2	nt	nt	-13.5	nt	nt
CSc1nnc(-c2sc3cc(C(F)(F)F)cnc3c2-c2ccccn2)n1C	-13.9	nt	13.1	+	-6.2	-2.9	i
CC(=O)Nc1ccc(S(=O)(=O)Nc2cccc3cccnc23)cc1	-11.3	-10.8	-27.1	+	-2.6	1.4	+
CN(C)c1cccc(C(=O)NC2CCCc3ccccc32)c1 (stereo not drawn)	-17.2	-30.5	3.4	+	-1.6	10.6	i
CC(Oc1ccccc1)C(=O)Nc1cccc(-c2nc3ccccc3[nH]2)c1 (stereo not drawn)	-10.2	nt	4.4	+	1.6	3.9	i
CCOC(=O)Cc1csc(NC(=O)/C=C/c2ccc(Cl)cc2)n1	-12.0	-6.0	21.1	+	-5.4	-15.4	i
N#Cc1ccc2[nH]c(CO)c(-c3ccccc3)c2c1	2.5	-23.1	16.5	+	-2.5	14.7	i
COC(=O)C1CCN(C(=O)COC(=O)c2oc3ccc(OC)cc3c2C)CC1	-17.9	-32.7	4.4	+	2.6	2.6	nt
Cc1c(C(C)NC(=O)c2cc(COc3cccc4cnccc34)on2)cnn1C (stereo not drawn)	-35.6	-16.0	16.2	+	2.4	-3.9	+
N#C[C@@H]1[C@H](c2ccccc2-c2cccc(F)c2)[C@H](CO)N1C(=O)C1CC1	nt	14.5	nt	nt	nt	nt	nt
Cc1nn(-c2ccccn2)c2nc(-c3cccs3)cc(C(=O)N3CCOCC3)c12	-26.2	nt	20.7	nt	nt	7.6	nt
COc1cccc(S(=O)(=O)N2C[C@@H]3N[C@H](C2)C3c2ccc(-c3cccc(C)c3)cc2)c1 (stereo partly drawn)	nt	56.7*!	nt	nt	nt	nt	nt
O=C(c1cccc(F)c1)N1CCCCN2[C@@H](CO)[C@@H](c3ccc(-c4ccc(F)cc4)cc3)[C@@H]2C1	nt	53.1*	nt	nt	2.9	nt	nt
N#Cc1ncc(-c2ccc3c(c2)OCCOCCOCCOCCO3)nc1C#N	1.0	nt	-7.2	+	7.8	0.7	i
C[C@@H]1CN([C@@H](C)CO)C(=O)c2cc(NC(=O)Nc3ccc(C(F)(F)F)cc3)ccc2O[C@@H](C)CCCCO[C@H]1CN(C)Cc1ccccc1	nt	6.0	nt	nt	-7.1	nt	nt
COc1ccc(C(=O)Nc2ccc3c(c2)OC[C@@H](C)N(C(C)=O)C[C@@H](C)[C@H](OC)CN(C)C3=O)cc1	nt	-5.8	nt	nt	-1.3	nt	nt
